# Laboratory results as given in ChEMBL document CHEMBL1132360, “N-Substituted (2,3-dihydro-1,4-benzodioxin-2-yl)methylamine derivatives as D(2) antagonists/5-HT(1A) partial agonists with potential as atypical antipsychotic agents” (J Med Chem, 1999).
# Tests used:
# [1] = target: T1, 5-hydroxytryptamine receptor 1A (Rattus norvegicus, UniProt P19327); experiment: Binding affinity towards 5-hydroxytryptamine 1A receptor from rat brain using [3H]-8-OH-DPAT as radioligand
# T1 sequence (P19327 whole entry): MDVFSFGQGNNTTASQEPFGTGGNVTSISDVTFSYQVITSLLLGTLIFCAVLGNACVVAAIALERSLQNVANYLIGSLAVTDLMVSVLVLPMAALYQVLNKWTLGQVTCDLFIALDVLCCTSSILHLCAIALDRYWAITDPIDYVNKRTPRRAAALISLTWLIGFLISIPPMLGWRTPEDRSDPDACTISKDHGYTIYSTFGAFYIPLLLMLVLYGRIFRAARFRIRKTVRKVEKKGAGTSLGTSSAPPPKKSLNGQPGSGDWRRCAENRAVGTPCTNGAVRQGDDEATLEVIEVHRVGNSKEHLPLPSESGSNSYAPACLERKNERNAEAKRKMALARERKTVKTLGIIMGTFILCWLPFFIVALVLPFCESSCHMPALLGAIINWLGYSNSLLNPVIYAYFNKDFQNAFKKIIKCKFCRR
# [2] = target: T2, Adrenergic receptor alpha-1 (Homo sapiens, UniProt P35348+P25100+P35368); experiment: Binding affinity towards Alpha-1 adrenergic receptor in human cortex membranes; type: cell membranes
# T2 sequence (P35348 whole entry): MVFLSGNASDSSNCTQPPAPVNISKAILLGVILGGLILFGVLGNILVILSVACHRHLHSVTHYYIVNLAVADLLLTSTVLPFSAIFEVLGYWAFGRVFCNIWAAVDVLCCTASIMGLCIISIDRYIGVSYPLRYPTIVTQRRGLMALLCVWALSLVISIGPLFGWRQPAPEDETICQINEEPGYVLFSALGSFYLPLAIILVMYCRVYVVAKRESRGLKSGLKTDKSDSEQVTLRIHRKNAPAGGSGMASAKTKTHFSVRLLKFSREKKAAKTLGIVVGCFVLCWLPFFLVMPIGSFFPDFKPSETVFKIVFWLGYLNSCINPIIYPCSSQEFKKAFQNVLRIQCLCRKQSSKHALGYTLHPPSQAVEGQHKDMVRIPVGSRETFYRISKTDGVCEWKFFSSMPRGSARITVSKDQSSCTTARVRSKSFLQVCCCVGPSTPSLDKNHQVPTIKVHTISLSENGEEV
# T2 sequence (P25100 whole entry): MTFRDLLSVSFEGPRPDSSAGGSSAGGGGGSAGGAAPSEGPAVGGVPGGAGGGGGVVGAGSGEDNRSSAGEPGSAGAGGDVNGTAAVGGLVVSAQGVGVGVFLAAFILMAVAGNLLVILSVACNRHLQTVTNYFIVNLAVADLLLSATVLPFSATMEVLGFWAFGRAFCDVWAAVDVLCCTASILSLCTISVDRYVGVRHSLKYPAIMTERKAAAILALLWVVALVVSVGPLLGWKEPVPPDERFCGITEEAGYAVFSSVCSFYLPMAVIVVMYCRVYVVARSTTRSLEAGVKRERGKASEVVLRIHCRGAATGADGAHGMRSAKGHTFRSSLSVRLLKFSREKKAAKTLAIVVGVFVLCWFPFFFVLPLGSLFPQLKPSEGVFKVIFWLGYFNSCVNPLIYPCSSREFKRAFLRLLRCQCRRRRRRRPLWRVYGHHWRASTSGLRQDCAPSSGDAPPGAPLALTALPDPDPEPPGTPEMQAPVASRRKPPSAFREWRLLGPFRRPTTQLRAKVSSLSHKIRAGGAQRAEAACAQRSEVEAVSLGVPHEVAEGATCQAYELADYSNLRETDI
# T2 sequence (P35368 whole entry): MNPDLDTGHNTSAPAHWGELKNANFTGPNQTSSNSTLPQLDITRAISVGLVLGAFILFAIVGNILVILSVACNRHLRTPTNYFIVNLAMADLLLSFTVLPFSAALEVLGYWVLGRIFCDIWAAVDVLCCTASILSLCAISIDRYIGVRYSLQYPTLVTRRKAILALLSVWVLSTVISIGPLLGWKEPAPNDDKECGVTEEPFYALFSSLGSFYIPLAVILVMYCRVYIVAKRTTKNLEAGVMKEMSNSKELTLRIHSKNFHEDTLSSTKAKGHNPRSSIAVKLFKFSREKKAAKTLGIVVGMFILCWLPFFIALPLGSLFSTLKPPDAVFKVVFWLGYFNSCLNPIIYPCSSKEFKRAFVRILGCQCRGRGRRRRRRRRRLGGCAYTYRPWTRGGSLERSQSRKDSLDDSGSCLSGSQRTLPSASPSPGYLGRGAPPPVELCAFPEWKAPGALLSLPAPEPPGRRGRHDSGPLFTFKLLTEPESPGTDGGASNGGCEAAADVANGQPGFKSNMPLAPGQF
# Mus musculus [3] = experiment: The compound was tested for antagonistic activity against apomorphine induced climbing in the mouse, percentages are for reduction in climbing after peroral administration; type: functional; details: po
# How it was run: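 Groups of 10 male CD1 mice (20–25 g) dosed po with test compound or vehicle at set times before apomorphine 0.88 mg/kg sc. Mice were placed singly in inverted wire cages and climbing was scored 0–2 at 10 and 20 min after apomorphine. Percent reduction in climbing is given at the stated dose.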
# Rattus norvegicus = experiment: The compound was tested in vivo for induction of catalepsy in rat after ip administration; type: functional
# How it was run: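 Male rats (130–190 g), groups of five, injected ip with compound solution (1 mL/kg). Catalepsy assessed at three times by placing each paw on a 45 mm rubber bung; a paw held 15 s scores 1 (group maximum 20 = 100%). ED50 from percent catalepsy at the final reading, by adapted Litchfield–Wilcoxon.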
# Mus musculus [4] = experiment: The compound was tested for antagonistic activity against apomorphine induced climbing in the mouse after po administration; type: functional
# How it was run: (§1)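 Male CD1 mice (20–25 g), groups of 10, dosed po with compound or vehicle ([…]) at set times before apomorphine 0.88 mg/kg sc. Each mouse placed in an inverted open-ended wire cage; climbing scored 0–2 at 10 and 20 min after apomorphine.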
# Mus musculus [5] = experiment: Antagonistic activity against apomorphine induced climbing in the mouse after po administration; type: functional; how it was run: as §1
# [6] = target: T3, 5-hydroxytryptamine receptor 1A (Rattus norvegicus) (UniProt P19327); experiment: The compound was tested binding affinity against 5-hydroxytryptamine 1A receptor from rat brain using [3H]8-OH-DPAT as radioligand at 10e-6 M.
# T3 sequence (whole entry): T1 sequence (P19327 whole entry)
# How it was run: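 Adult male CD rat hippocampal membranes (endogenous 5-HT removed by 37 °C, 10 min incubation) in 50 mM Tris-HCl pH 7.7 plus CaCl2, ascorbate, pargyline; incubated with 2 nM [3H]8-OH-DPAT and test compound at 10⁻⁶ M, 30 min, 25 °C; 10 μM 5-HT defines nonspecific binding. Specific binding with and without compound gives percent displacement.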
# [7] = target: Adrenergic receptor alpha-1 (Homo sapiens) (UniProt P35348+P25100+P35368); experiment: Compound was tested for binding affinity towards Alpha-1 adrenergic receptor in human cortex membranes; type: cell membranes; details: concentration not given here
# How it was run: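 Postmortem human cortex membranes (stored −80 °C, final in 50 mM Tris-HCl pH 7.6) incubated with [3H]prazosin 0.1 nM and compound at 10⁻⁶ M or 10 concentrations, 30 min at 30 °C; phentolamine 5 μM defines nonspecific binding. Bound ligand by filtration and scintillation counting; Ki from IC50 by Cheng–Prusoff, ±SEM; percentages are displacement at 10⁻⁶ M.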
# Mus musculus [8] = experiment: Percent reduction in apomorphine induced climbing in mouse at 50 mg/Kg of compound given perorally; type: functional
# How it was run: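 Male CD1 mice (20–25 g), groups of 10, given compound po (vehicle 0.1 mL/kg) at 50 mg/kg before apomorphine 0.88 mg/kg sc. Climbing in inverted open-ended wire cages scored 0–2 at 10 and 20 min after apomorphine; percent reduction in climbing at that dose reported.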
Compound,Ki [1] [nM],Ki [2] [nM],ED50 (Rattus norvegicus) [mg/kg],ED50 (Mus musculus [5]) [mg/kg],further results
O=C(CCCN1CCC(O)(c2ccc(Cl)cc2)CC1)c1ccc(F)cc1 [HALOPERIDOL],,,0.44,,ED50 (Mus musculus [3]): 0.16 mg/kg
COc1cccc(N2CCC(CNCC3COc4ccccc4O3)CC2)c1 (centres undefined),,,,,Reduction (Mus musculus [4]): 45%
c1ccc(N2CCC(CNCC3COc4ccccc4O3)CC2)nc1 (stereo in doubt; 13) [listing 1 of 2 here],,,,,inhibition [6]: 82%; inhibition [7]: 84%
c1ccc(N2CCC(CNCC3COc4ccccc4O3)CC2)nc1 (stereo in doubt; 13) [listing 2 of 2 here],,,,,Reduction (Mus musculus [8]): 55%
COc1ccccc1NCC1CCN(CC2COc3ccccc3O2)CC1 (centres undefined),20,20,,62,
c1cnc(NCC2CCN(CC3COc4ccccc4O3)CC2)nc1 (stereo in doubt; 8),21,23,,,
CC1Oc2ccccc2OC1CNCC1CCN(c2ncccn2)CC1 (centres undefined),> 500,> 500,775,134,
COc1ccccc1N1CCC(CNCC2COc3cccc(F)c3O2)CC1 (centres undefined),16,12,23,4,
COc1ccccc1N1CCC(CNCC2COc3cccc(O)c3O2)CC1 (centres undefined),,> 500,,33,inhibition [6]: 94%
Cc1cc2c(s1)Nc1ccccc1N=C2N1CCN(C)CC1 [OLANZAPINE],,,6.07,4.87,
c1ccc(N2CCC(CNCC3COc4ccccc4O3)CC2)nc1 (stereo in doubt; 12) [listing 1 of 2 here],,,,,inhibition [6]: 98%; inhibition [7]: 98%
Cc1nc2n(c(=O)c1CCN1CCC(c3noc4cc(F)ccc34)CC1)CCCC2 [RISPERIDONE],,,1.75,,ED50 (Mus musculus [3]): 0.3 mg/kg
COc1cccc2c1OCC(CNCC1CCN(c3ncccn3)CC1)O2 (centres undefined),128,234,,,
CN1CCN(C2=Nc3cc(Cl)ccc3Nc3ccccc32)CC1 [CLOZAPINE],,,33.9,,ED50 (Mus musculus [3]): 9.5 mg/kg
c1ccc2c(c1)OCC(CNCC1CCN(c3cccc4c3OCCO4)CC1)O2 (centres undefined),18,38,> 200,32,
CC1(CNCC2CCN(c3ncccn3)CC2)COc2ccccc2O1 (centres undefined),195,132,,,
c1ccc(N2CCC(CNCC3COc4ccccc4O3)CC2)cc1 (centres undefined),29,47,,39,
c1ccc(N2CCC(CNCC3COc4ccccc4O3)CC2)nc1 (stereo in doubt; 12) [listing 2 of 2 here],,,,23,

# More lines, main results first:
Ki [1] [nM],Ki [2] [nM],Compound,ED50 (Rattus norvegicus) [mg/kg],ED50 (Mus musculus [5]) [mg/kg],further results
17,94,Clc1ccccc1N1CCC(CNCC2COc3ccccc3O2)CC1 (centres undefined),,,
15,44,COc1ccc(N2CCC(CNCC3COc4ccccc4O3)CC2)cc1 (centres undefined),,11,
3,33,c1ccc2c(c1)OCC(CNCC1CCN(c3cccc4c3OCC4)CC1)O2 (centres undefined),107,18,
,348,CN(CC1CCN(c2ncccn2)CC1)CC1COc2ccccc2O1 (centres undefined),,,inhibition [6]: 85%
2.7,18,c1cnc(N2CCC(CNC[C@H]3COc4ccccc4O3)CC2)nc1,44,9,
3.1,,c1cnc(NCCCNCC2COc3ccccc3O2)nc1 (centres undefined),,6,
8,23,COc1ccccc1N1CCC(CNC[C@H]2COc3ccccc3O2)CC1,50,7,
25,117,c1cnc(N2CCC(CNC[C@@H]3COc4ccccc4O3)CC2)nc1,,,Reduction (Mus musculus [8]): 77%
0.6,2.3,COc1cccc2c1OC(CNCC1CCN(c3ncccn3)CC1)CO2 (centres undefined),,2.4,
37,74,COc1ccccc1N1CCC(CNC[C@@H]2COc3ccccc3O2)CC1,,38,
463,208,c1cnc(NCC2CCN(CC3COc4ccccc4O3)CC2)nc1 (stereo in doubt; 9),,,
